Measurements from ChEMBL document CHEMBL5058577, “EUbOPEN Chemogenomics Library 2 (Multiplex)” (2022).

System: Fibroblast
Experiment: Multiplex assay against human fibroblast
Type: toxicity, cell-based
Summary of the method: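 Tubulin, mitochondrial-mass and membrane-permeability phenotypes are per cents of healthy-nucleus cells. Cells were gated by CellPathfinder machine learning into Hoechst high-intensity objects or normal cells, normal cells into healthy, pyknosed or fragmented nuclei, and pyknosed cells into mitotic or apoptotic. Before that, live cells stained at seeding with Hoechst33342, BioTracker Green Microtubule Cytoskeleton Dye, MitoTracker Red and Annexin V Alexa Fluor 680 were imaged on a CQ1 microscope at 37°C and 5% CO2 after compound addition.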

[1] = 12 h, 1 µM, compound concentration 1 uM, replicate 1
[2] = 12 h, 1 µM, compound concentration 1 uM, replicate 2
[3] = 12 h, 10 µM, compound concentration 10 uM, replicate 1
[4] = 12 h, 10 µM, compound concentration 10 uM, replicate 2
[5] = 24 h, 1 µM, compound concentration 1 uM, replicate 1
[6] = 24 h, 1 µM, compound concentration 1 uM, replicate 2
[7] = 24 h, 10 µM, compound concentration 10 uM, replicate 1
[8] = 24 h, 10 µM, compound concentration 10 uM, replicate 2
[9] = 48 h, 1 µM, compound concentration 1 uM, replicate 1
[10] = 48 h, 1 µM, compound concentration 1 uM, replicate 2
[11] = 48 h, 10 µM, compound concentration 10 uM, replicate 1
[12] = 48 h, 10 µM, compound concentration 10 uM, replicate 2

CCCN1CCC[C@@H]2Cc3n[nH]cc3C[C@H]21.Cl [QUINPIROLE HYDROCHLORIDE]
Population Apoptotic (%) [1]: 45%
Population Fragmented Nuclei (%) [1]: 14%
Population Healthy Nuclei (%) [1]: 65%
Population Hoechst High Intensity Objects (%) [1]: 2%
Population Membrane Permeable-Phenotype (%) [1]: 0%
Population Mitochondria Different-Phenotype (%) [1]: 3%
Population Mitotic Cells (%) [1]: 54%
Population Normal (%) [1]: 97%
Population Pyknosed Nuclei (%) [1]: 20%
Population Tubulin-Different-Phenotype (%) [1]: 17%
Total Cell Count [1]: 156
Population Apoptotic (%) [2]: 52%
Population Fragmented Nuclei (%) [2]: 22%
Population Healthy Nuclei (%) [2]: 60%
Population Hoechst High Intensity Objects (%) [2]: 6%
Population Membrane Permeable-Phenotype (%) [2]: 7%
Population Mitochondria Different-Phenotype (%) [2]: 6%
Population Mitotic Cells (%) [2]: 47%
Population Normal (%) [2]: 93%
Population Pyknosed Nuclei (%) [2]: 17%
Population Tubulin-Different-Phenotype (%) [2]: 50%
Total Cell Count [2]: 139
Population Apoptotic (%) [3]: 58%
Population Fragmented Nuclei (%) [3]: 16%
Population Healthy Nuclei (%) [3]: 68%
Population Hoechst High Intensity Objects (%) [3]: 4%
Population Membrane Permeable-Phenotype (%) [3]: 1%
Population Mitochondria Different-Phenotype (%) [3]: 6%
Population Mitotic Cells (%) [3]: 41%
Population Normal (%) [3]: 95%
Population Pyknosed Nuclei (%) [3]: 15%
Population Tubulin-Different-Phenotype (%) [3]: 33%
Total Cell Count [3]: 115
Population Apoptotic (%) [4]: 45%
Population Fragmented Nuclei (%) [4]: 23%
Population Healthy Nuclei (%) [4]: 59%
Population Hoechst High Intensity Objects (%) [4]: 2%
Population Membrane Permeable-Phenotype (%) [4]: 10%
Population Mitotic Cells (%) [4]: 54%
Population Normal (%) [4]: 97%
Population Pyknosed Nuclei (%) [4]: 17%
Population Tubulin-Different-Phenotype (%) [4]: 55%
Total Cell Count [4]: 184
Population Apoptotic (%) [5]: 52%
Population Fragmented Nuclei (%) [5]: 21%
Population Healthy Nuclei (%) [5]: 64%
Population Hoechst High Intensity Objects (%) [5]: 1%
Population Membrane Permeable-Phenotype (%) [5]: 0%
Population Mitochondria Different-Phenotype (%) [5]: 2%
Population Mitotic Cells (%) [5]: 47%
Population Normal (%) [5]: 98%
Population Pyknosed Nuclei (%) [5]: 13%
Population Tubulin-Different-Phenotype (%) [5]: 13%
Total Cell Count [5]: 172
Population Apoptotic (%) [6]: 34%
Population Fragmented Nuclei (%) [6]: 28%
Population Healthy Nuclei (%) [6]: 53%
Population Hoechst High Intensity Objects (%) [6]: 2%
Population Membrane Permeable-Phenotype (%) [6]: 1%
Population Mitochondria Different-Phenotype (%) [6]: 7%
Population Mitotic Cells (%) [6]: 65%
Population Pyknosed Nuclei (%) [6]: 17%
Population Tubulin-Different-Phenotype (%) [6]: 41%
Total Cell Count [6]: 150
Population Apoptotic (%) [7]: 75%
Population Fragmented Nuclei (%) [7]: 22%
Population Healthy Nuclei (%) [7]: 67%
Population Hoechst High Intensity Objects (%) [7]: 2%
Population Membrane Permeable-Phenotype (%) [7]: 0%
Population Mitochondria Different-Phenotype (%) [7]: 7%
Population Mitotic Cells (%) [7]: 25%
Population Normal (%) [7]: 97%
Population Pyknosed Nuclei (%) [7]: 10%
Population Tubulin-Different-Phenotype (%) [7]: 32%
Total Cell Count [7]: 119
Population Apoptotic (%) [8]: 55%
Population Fragmented Nuclei (%) [8]: 38%
Population Healthy Nuclei (%) [8]: 51%
Population Hoechst High Intensity Objects (%) [8]: 1%
Population Membrane Permeable-Phenotype (%) [8]: 7%
Population Mitochondria Different-Phenotype (%) [8]: 3%
Population Mitotic Cells (%) [8]: 45%
Population Normal (%) [8]: 98%
Population Pyknosed Nuclei (%) [8]: 9%
Population Tubulin-Different-Phenotype (%) [8]: 39%
Total Cell Count [8]: 209
Population Apoptotic (%) [9]: 68%
Population Fragmented Nuclei (%) [9]: 23%
Population Healthy Nuclei (%) [9]: 62%
Population Hoechst High Intensity Objects (%) [9]: 3%
Population Membrane Permeable-Phenotype (%) [9]: 0%
Population Mitochondria Different-Phenotype (%) [9]: 3%
Population Mitotic Cells (%) [9]: 32%
Population Normal (%) [9]: 96%
Population Pyknosed Nuclei (%) [9]: 14%
Population Tubulin-Different-Phenotype (%) [9]: 21%
Total Cell Count [9]: 175
Population Apoptotic (%) [10]: 38%
Population Fragmented Nuclei (%) [10]: 37%
Population Healthy Nuclei (%) [10]: 53%
Population Hoechst High Intensity Objects (%) [10]: 1%
Population Membrane Permeable-Phenotype (%) [10]: 8%
Population Mitochondria Different-Phenotype (%) [10]: 4%
Population Mitotic Cells (%) [10]: 61%
Population Normal (%) [10]: 98%
Population Pyknosed Nuclei (%) [10]: 8%
Population Tubulin-Different-Phenotype (%) [10]: 42%
Total Cell Count [10]: 157
Population Apoptotic (%) [11]: 53%
Population Fragmented Nuclei (%) [11]: 23%
Population Healthy Nuclei (%) [11]: 65%
Population Hoechst High Intensity Objects (%) [11]: 1%
Population Membrane Permeable-Phenotype (%) [11]: 2%
Population Mitochondria Different-Phenotype (%) [11]: 6%
Population Mitotic Cells (%) [11]: 46%
Population Normal (%) [11]: 98%
Population Pyknosed Nuclei (%) [11]: 11%
Population Tubulin-Different-Phenotype (%) [11]: 31%
Total Cell Count [11]: 119
Population Apoptotic (%) [12]: 46%
Population Fragmented Nuclei (%) [12]: 43%
Population Healthy Nuclei (%) [12]: 48%
Population Hoechst High Intensity Objects (%) [12]: 3%
Population Mitochondria Different-Phenotype (%) [12]: 4%
Population Mitotic Cells (%) [12]: 53%
Population Normal (%) [12]: 96%
Population Pyknosed Nuclei (%) [12]: 8%
Population Tubulin-Different-Phenotype (%) [12]: 48%
Total Cell Count [12]: 192
